The full list was thinned out, with hits kept by preference.
CHOP inhibitor – blocks CHOP induction under ER stress; CHO-K1 CHOP-promoter luciferase, tunicamycin-induced, 15-18 h; inhibition, % at 10 µM; hit rate 3.8% among 220,000;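 active means compounds that reduced the stress-induced luciferase reporter signal by more than about 70% of percent inhibition, limit read from the data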;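 further: 0% = tunicamycin plus vehicle and 100% = wells without tunicamycin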
Jurkat NFkB inh – lowers PMA/ionomycin-induced NF-kB signal in Jurkat cells. AID 435003. hit rate 0.53% among 330,000. inhibition, % at 4 µM. PMA/ionomycin-induced NF-kB luciferase reporter, luminescence; in the data active means inhibition above about 50%
UPR XBP1 act – adaptive UPR (XBP1) activation. CHO-XBP1 luciferase reporter, IRE1-XBP1 UPR activation, luminescence; percent of tunicamycin response, DMSO as zero. activation, % at 20 µM. hit rate 0.33% among 330,000;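 active means versus positive control, 20 µM dose yields 30% or more activation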;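 further: 100% = tunicamycin at 10 µg/mL and 0% = DMSO only wells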
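Signal: luciferase luminescence; Assay system: CHO-XBP1 luciferase reporter cells; Amount: one thousand reporter cells per well; Dosing: 20 µM single concentration, DMSO 1%; Benchmarks: high control tunicamycin 10 µg/mL final, low control DMSO vehicle only; Schedule: 6 h compound exposure at 37 °C, 5% CO2; Evaluation: percent activation relative to tunicamycin reference.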
CHOP UPR activ – apoptotic UPR (CHOP) activation. CHO-CHOP luciferase reporter, luminescence; percent of tunicamycin response over DMSO baseline. activation, % at 10 µM. hit rate 0.34% among 330,000. AID 449763;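 active means at 10 µM dose, activation of 40% or more, normalized to positive control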;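 further: 100% = tunicamycin at 10 µg/mL and 0% = DMSO alone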
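measured by = luciferase luminescence | assay system = CHO-CHOP cells, stable luciferase reporter of PERK-eIF2a-CHOP signalling | amount = 500 reporter cells seeded per well | timing = 6 h compound exposure at 37 °C after overnight seeding | controls = positive tunicamycin 10 µg/mL, negative DMSO alone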
697 NFkB inh – inhibitors of the PMA/ionomycin-induced NF-kB reporter in 697 B cells. 697 B-cell NF-kB luciferase reporter, 16 h. inhibition, % at 4 µM. hit rate 0.33% among 330,000. AID 435022; in the data active means inhibition above about 35%
Numbers without * were called inactive; ! = not active in a repeat.

`C=CCc1c(C)nc(SCc2ccccc2)[nH]c1=O` gave Jurkat NFkB inh 9, UPR XBP1 act -5, CHOP UPR activ -1 and 697 NFkB inh 0.
Screening O=C(Cn1nnc(-c2ccc(Cl)cc2)n1)NCC1CCCCC1 returned CHOP inhibitor 90*, Jurkat NFkB inh -3, UPR XBP1 act 1, CHOP UPR activ 1 and 697 NFkB inh 13.
Screening C(=N\N1CCN(C2c3ccccc3-c3ccccc32)CC1)/c1ccncc1 returned CHOP inhibitor 83*, Jurkat NFkB inh 9, UPR XBP1 act -3, CHOP UPR activ -2 and 697 NFkB inh -3.
For O=S(=O)(c1ccc2c(c1)OCCO2)N1CCC(n2nnc3cc(C(F)(F)F)ccc32)CC1 the results were CHOP inhibitor 70*, Jurkat NFkB inh 4, UPR XBP1 act 2, CHOP UPR activ 2 and 697 NFkB inh 4.
Screening C=C(C)COc1ccc2c3c(c(=O)oc2c1OCC(=C)C)CCC3 returned CHOP inhibitor 73*, Jurkat NFkB inh 8, UPR XBP1 act -1, CHOP UPR activ 2 and 697 NFkB inh 4.
`O=C(Cc1cccc([N+](=O)[O-])c1)Nc1ccc(C(=O)N2CCCCC2)cc1` gave Jurkat NFkB inh 22, UPR XBP1 act -2, CHOP UPR activ -1 and 697 NFkB inh 2.
Cc1noc(-c2ccc(Cl)cc2)c1C(=O)O/N=C(\N)c1ccc(C(C)(C)C)cc1 was read as CHOP inhibitor 80*, Jurkat NFkB inh 7, UPR XBP1 act -3, CHOP UPR activ 3 and 697 NFkB inh -38.
For O=C(CN1C(=O)/C(=C\c2cccc(Cl)c2)Oc2ccccc21)N1CCN(c2ccccn2)CC1 the results were CHOP inhibitor 100*, Jurkat NFkB inh -6, UPR XBP1 act 29, CHOP UPR activ 5 and 697 NFkB inh 4.
`CC(C)=CC(=O)NCCc1ccccc1` gave CHOP inhibitor 85*, Jurkat NFkB inh -82, UPR XBP1 act 1, CHOP UPR activ 2 and 697 NFkB inh -79.
Screening C[C@H](Cc1ccccc1)Nc1ncnc2c1ncn2[C@@H]1O[C@H](CO)[C@H](O)C1O (stereo not given in full) returned CHOP inhibitor 23.
For CC(=O)c1ccc(NC(=O)Nc2ccc3c(c2)N(C)C(=O)CS3)cc1 the results were CHOP inhibitor 67, Jurkat NFkB inh -10, UPR XBP1 act 3, CHOP UPR activ 4 and 697 NFkB inh 10.
Screening CC(C)(C)c1nnc(NC(=O)c2cc(-c3ccccc3)nc3ccccc23)s1 returned CHOP inhibitor 74*, Jurkat NFkB inh -2, UPR XBP1 act -2, CHOP UPR activ 2 and 697 NFkB inh -36.
Cc1ccccc1N1C(=O)C(Cl)=C(N2CCCCCC2)C1=O was read as CHOP inhibitor 80*, Jurkat NFkB inh -13, UPR XBP1 act 0, CHOP UPR activ -4 and 697 NFkB inh -25.
Screening CC(C)(CNC(=O)Cc1ccc(Cl)cc1Cl)N1CCCCC1 returned Jurkat NFkB inh -20, UPR XBP1 act 0, CHOP UPR activ -1 and 697 NFkB inh -9.
C=CCNc1sc(C(=O)c2ccc(C)cc2)c(N)c1C#N was read as CHOP inhibitor 1, Jurkat NFkB inh 6, UPR XBP1 act 6, CHOP UPR activ 1 and 697 NFkB inh 11.
CC(C)OC(=O)c1cccnc1N1CCN(c2ccc(F)cc2)CC1 was read as CHOP inhibitor 78*, Jurkat NFkB inh -9, UPR XBP1 act 3, CHOP UPR activ -4 and 697 NFkB inh -24.
`Cc1cc(SCC(=O)N/N=C/c2ccc(O)cc2O)c(C)cc1Br` gave CHOP inhibitor 88*, Jurkat NFkB inh 5, UPR XBP1 act -2, CHOP UPR activ -2 and 697 NFkB inh -29.
`O=C(NCc1cc(C(F)(F)F)cc(C(F)(F)F)c1)C1CC(c2ccccc2C(F)(F)F)=NO1` (stereo not given) gave Jurkat NFkB inh -2, UPR XBP1 act -3, CHOP UPR activ -2 and 697 NFkB inh 3.
For S=C(Nc1ccc(Nc2ccccc2)cc1)NC1CCCCCC1 the results were CHOP inhibitor 80*, Jurkat NFkB inh -11, UPR XBP1 act 0, CHOP UPR activ 3 and 697 NFkB inh -36.
For C=CCn1c(=S)[nH]c2cc(C(=O)N3CCN(c4ccccc4OC)CC3)ccc2c1=O the results were Jurkat NFkB inh -7, UPR XBP1 act 0, CHOP UPR activ -2 and 697 NFkB inh -7.
Screening CCCn1c(=O)c(C(=O)NNS(=O)(=O)c2ccc(C)cc2)c(O)c2ccccc21 returned CHOP inhibitor 90*, Jurkat NFkB inh -11, UPR XBP1 act -1, CHOP UPR activ 0 and 697 NFkB inh -8.
`CN(CCOc1ccccc1)CC(=O)Nc1cccc(C#N)c1` gave Jurkat NFkB inh 22, UPR XBP1 act -3, CHOP UPR activ 1 and 697 NFkB inh -3.
For Cc1nc(SCC(=O)NCCN2C(=O)CSC2=O)nc(C)c1C the results were Jurkat NFkB inh -4, UPR XBP1 act 0, CHOP UPR activ 0 and 697 NFkB inh 18.
For O=C(CCNS(=O)(=O)c1ccccc1)OCC(=O)c1ccc(Br)cc1 the results were Jurkat NFkB inh 8, UPR XBP1 act -3, CHOP UPR activ 1 and 697 NFkB inh -11.
`Cn1c(SCC(=O)NCC2CCCO2)ncc(C(=O)Nc2ccccc2)c1=O` (stereo not given) gave Jurkat NFkB inh -7, UPR XBP1 act 0, CHOP UPR activ 11 and 697 NFkB inh -6.
For CC(C)(C)c1cc(N2CCOCC2)n2ncc(-c3ccc(Cl)cc3)c2n1 the results were Jurkat NFkB inh -16, UPR XBP1 act -2, CHOP UPR activ 3 and 697 NFkB inh -11.
`O=C(Cc1cccc(C(F)(F)F)c1)NCc1cccc(Cl)c1` gave CHOP inhibitor 24, Jurkat NFkB inh -1, UPR XBP1 act 0, CHOP UPR activ 1 and 697 NFkB inh 1.
For Oc1ccccc1N=Nc1ccccc1O the results were CHOP inhibitor 73*.
`COc1ccccc1NC(=O)N(Cc1ccccc1)C1=NCC(C)S1` (stereo not given) gave CHOP inhibitor 24, Jurkat NFkB inh -6, UPR XBP1 act -2, CHOP UPR activ 0 and 697 NFkB inh -2.
`C/C(N)=C(/C#N)C(=O)COC(=O)CNC(=O)c1ccc(Cl)cc1Cl` gave CHOP inhibitor -22, Jurkat NFkB inh -4, UPR XBP1 act 1, CHOP UPR activ 2 and 697 NFkB inh -2.
`CCOC(=O)c1c(NC(=O)c2cc(C(C)C)on2)sc(C(C)=O)c1C` gave CHOP inhibitor 93*, Jurkat NFkB inh -5, UPR XBP1 act 4, CHOP UPR activ 1 and 697 NFkB inh -7.
CCCC(=O)N(C1CC(C)C(C#N)(C#N)C1(C#N)C#N)N(C)C (stereo not given) was read as CHOP inhibitor -80, Jurkat NFkB inh 18, UPR XBP1 act -10, CHOP UPR activ -7 and 697 NFkB inh 14.
